Data on 50 compounds can be found in ChEMBL document CHEMBL1806465, “Synthesis and biological evaluation of 4-nitro-substituted 1,3-diaryltriazenes as a novel class of potent antitumor agents” (Eur J Med Chem, 2011).

pIC50: −log10 of the molar value. Values after ≈ are worked out from the molar mass of the structure shown. Active and inactive are the calls of the source. The calls are words filed in the database; no cut-off is given here.

For one data set, the system named is HeLa. In words: Cytotoxicity against human HeLa cells after 72 hrs by MTT assay. It is filed as functional, cell-based.
Data set [1] in a line: Solubility of the compound in DMSO. It is filed as physicochemical.
Data set [2] in a line: Stability of the compound in DMSO after 26.25 hrs by LC/MS/MS analysis in presence of 10% FBS. It is filed as physicochemical. The conditions noted are these: cattle; for remaining at 26.25 h: DMSO with 10% FBS, read-out: Stability; for Stability: 26.25 h.
Another data set relates to Nucleic Acid. In words: Binding affinity to calf thymus DNA assessed as change in melting temperature at compound to DNA ratio of 0.3. The conditions noted are these: Bos taurus. It is filed as nucleic-acid assay. A digest of the protocol:
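ct-DNA sonicated, filtered, in Na-cacodylate buffer pH 7, I = 0.05 mol dm-3, 2 x 10^-5 mol dm-3 (as phosphate, ε260 = 6600); compound/DNA ratio 0.3. Absorbance at 260 nm followed versus temperature, compound absorbance subtracted, curves normalized. Tm taken from first-derivative maximum, confirmed by tangent method; ΔTm = Tm(complex) − Tm(free DNA), mean of ≥2 runs, error ±0.5 °C.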

Data set [3] is described as follows: Solubility of the compound in water. It is filed as physicochemical. The conditions noted are these: buffer.
For another data set, the system named is L1210. In words: Cytotoxicity against mouse L1210 cells at 32 uM. It is filed as functional.

By pIC50 is commonly meant the negative decadic logarithm of the IC50, by convention in mol/L. Low readings indicate a high IC50, high ones a low IC50. The compound `O=C(c1ccccc1F)N(/N=N/c1ccc([N+](=O)[O-])cc1C(F)(F)F)c1ccc([N+](=O)[O-])cc1C(F)(F)F` gave a pIC50 in the data set with HeLa of 6.10.
As for `O=C(CCl)N(/N=N/c1ccc([N+](=O)[O-])cc1C(F)(F)F)c1ccc([N+](=O)[O-])cc1C(F)(F)F`, the negative-log IC50 (pIC50) in the data set with HeLa is 6.10.
The solubility is the dissolved amount per volume that the medium holds. A low value points to a poorly soluble substance. `Fc1ccc(/N=N/Nc2ccc(F)c(F)c2)cc1F` showed a solubility in data set [1] of 186 µM (≈ 50 µg/mL). The result in the data set with HeLa was inactive.
Take `O=C(c1cccc(C(F)(F)F)c1)N(/N=N/c1ccc([N+](=O)[O-])cc1Cl)c1ccc([N+](=O)[O-])cc1Cl`: in the data set on HeLa, the negative-log IC50 (pIC50) is 5.93.
Consider `O=[N+]([O-])c1ccc(/N=N/Nc2ccc([N+](=O)[O-])cc2)cc1`, for which the result in the data set with HeLa was inactive.
The compound `Clc1cc(Cl)c(/N=N/Nc2cc(Cl)c(Cl)cc2Cl)cc1Cl` registered a solubility in data set [1] of 41.3 µM (≈ 16.7 µg/mL). The result in the data set on HeLa was inactive.
As for `O=C(c1ccc(F)cc1)N(/N=N/c1ccc([N+](=O)[O-])cc1Br)c1ccc([N+](=O)[O-])cc1Br`, in the data set with HeLa, the negative logarithm of the IC50 (pIC50) is 6.24.
The same measure, in the same setting: to `CCOC(=O)CC(=O)N(/N=N/c1ccc([N+](=O)[O-])cc1C(F)(F)F)c1ccc([N+](=O)[O-])cc1C(F)(F)F` belongs 6.52; to `CC(=O)N(/N=N/c1ccc(Cl)c(C(F)(F)F)c1)c1ccc(Cl)c(C(F)(F)F)c1`, 4.30; to `CC(=O)N(/N=N/c1ccc([N+](=O)[O-])cc1)c1ccc([N+](=O)[O-])cc1`, 4.20.
For `O=C(c1ccccc1)N(/N=N/c1ccc([N+](=O)[O-])cc1Cl)c1ccc([N+](=O)[O-])cc1Cl`, the remaining at 26.25 h in data set [2] was determined as 9%. Further, the negative logarithm of the IC50 (pIC50) in the data set with HeLa was 6.23.
`COc1ccc(/C=C/C(=O)N(/N=N/c2cc(C(F)(F)F)ccc2Cl)c2cc(C(F)(F)F)ccc2Cl)c(OC)c1` came in with a solubility in data set [1] of 84.4 µM (≈ 50 µg/mL). Also, the outcome in the data set on HeLa was inactive.
Compound `O=C(c1cccc(C(F)(F)F)c1)N(/N=N/c1ccc([N+](=O)[O-])cc1C(F)(F)F)c1ccc([N+](=O)[O-])cc1C(F)(F)F` showed a negative logarithm of the IC50 (pIC50) in the data set on HeLa of 6.12.
In the data set on HeLa, `CC(=O)OCC(=O)N(/N=N/c1ccc([N+](=O)[O-])cc1Cl)c1ccc([N+](=O)[O-])cc1Cl` had a pIC50 of 6.46.
Turning to `Fc1cccc(/N=N/Nc2cccc(F)c2)c1`, in data set [1], the concentration in solution (solubility) came to 214 µM (≈ 50 µg/mL). For the same compound, in the data set with HeLa, the result was inactive.
In the case of `O=[N+]([O-])c1ccc(/N=N/Nc2ccc([N+](=O)[O-])cc2Cl)c(Cl)c1`, in data set [2], the Stability result is “Stable”. For the same compound, the result in the data set on Nucleic Acid was inactive. Further, the solubility result in data set [3] is on record as “Insoluble”. In the data set with HeLa, this compound had a pIC50 of 5.52.
Consider `CC(=O)NCC(=O)O.N=C(N)c1ccc(/N=N/Nc2ccc(C(=N)N)cc2)cc1` [DIMINAZEN ACETURATE], for which the Activity in the data set with L1210 was found to be 50%. The negative logarithm of the IC50 (pIC50) in the data set with HeLa was 3.74.
In data set [1], `Clc1ccc(/N=N/Nc2ccc(Cl)c(Cl)c2)cc1Cl` came in with a solubility of 74.6 µM (≈ 25 µg/mL).
`O=C(c1ccccc1)N(/N=N/c1ccc([N+](=O)[O-])cc1Br)c1ccc([N+](=O)[O-])cc1Br` gave a negative-log IC50 (pIC50) in the data set with HeLa of 5.82.
On to `O=C(c1ccccc1C(F)(F)F)N(/N=N/c1ccc([N+](=O)[O-])cc1Br)c1ccc([N+](=O)[O-])cc1Br`, for which, in the data set with HeLa, the pIC50 is 4.87.
In the case of `O=[N+]([O-])c1ccc(/N=N/Nc2ccc([N+](=O)[O-])cc2C(F)(F)F)c(C(F)(F)F)c1`, the Stability entry in data set [2] is listed as “Stable”. Besides, the solubility entry in data set [3] is on record as “Insoluble”.
On to `O=[N+]([O-])c1ccc(/N=N/Nc2ccc([N+](=O)[O-])cc2Br)c(Br)c1`, for which, in data set [3], the solubility result was “Insoluble”. For the same compound, in the data set with HeLa, the pIC50 was 6.03.
In the data set on HeLa, `O=C(c1ccc(C(F)(F)F)cc1)N(/N=N/c1ccc([N+](=O)[O-])cc1Cl)c1ccc([N+](=O)[O-])cc1Cl` had a pIC50 of 5.97.
In the data set on HeLa, `O=C(Cc1ccccc1)N(/N=N/c1ccc([N+](=O)[O-])cc1Cl)c1ccc([N+](=O)[O-])cc1Cl` showed a pIC50 of 6.28.
`COC(=O)N(/N=N/c1ccc([N+](=O)[O-])cc1Cl)c1ccc([N+](=O)[O-])cc1Cl`: in the data set with HeLa, the pIC50 was 6.01.
With `O=C(c1ccccc1C(F)(F)F)N(/N=N/c1ccc([N+](=O)[O-])cc1C(F)(F)F)c1ccc([N+](=O)[O-])cc1C(F)(F)F`, the pIC50 in the data set on HeLa is 5.27.
Consider `CC(=O)N(/N=N/c1ccc([N+](=O)[O-])cc1C(F)(F)F)c1ccc([N+](=O)[O-])cc1C(F)(F)F`, for which, in data set [2], the remaining at 26.25 h is 51%.
With `O=C(c1cccc(C(F)(F)F)c1)N(/N=N/c1ccc([N+](=O)[O-])cc1Br)c1ccc([N+](=O)[O-])cc1Br`, the pIC50 in the data set on HeLa was 5.95.
Take `Clc1ccc(Cl)c(/N=N/Nc2cc(Cl)ccc2Cl)c1`: the concentration in solution in data set [1] (solubility) came to 37.3 µM (≈ 12.5 µg/mL). The result in the data set with HeLa was inactive.
In data set [1], `Fc1ccc(/N=N/Nc2ccc(F)cc2F)c(F)c1` displayed a solubility of 186 µM (≈ 50 µg/mL). Besides, in the data set on HeLa, the result was inactive.
`COc1cc(/C=C/C(=O)N(/N=N/c2cc(C(F)(F)F)ccc2Cl)c2cc(C(F)(F)F)ccc2Cl)ccc1OC(C)=O`: the solubility in data set [1] was 40.3 µM (≈ 25 µg/mL). In addition, in the data set on HeLa, the result was inactive.
Regarding `CC(=O)Oc1ccc(/C=C/C(=O)N(/N=N/c2cccc(F)c2)c2cccc(F)c2)cc1OC(C)=O`, the solubility in data set [1] amounted to 52.1 µM (≈ 25 µg/mL). The result in the data set on HeLa was inactive.
Take `O=C(c1ccccc1F)N(/N=N/c1ccc([N+](=O)[O-])cc1Br)c1ccc([N+](=O)[O-])cc1Br`: in the data set with HeLa, the negative-log IC50 (pIC50) was 5.92.
As to `FC(F)(F)c1cc(Cl)ccc1/N=N/Nc1ccc(Cl)cc1C(F)(F)F`, the solubility in data set [1] is 62.2 µM (≈ 25 µg/mL). For the same compound, the outcome in the data set with HeLa was inactive.
Consider `O=[N+]([O-])c1ccc(/N=N/Nc2ccc([N+](=O)[O-])cc2F)c(F)c1`, for which the solubility result in data set [3] is given as “Insoluble”.
In data set [1], `O=[N+]([O-])c1ccc(N=NNc2ccc([N+](=O)[O-])cc2)cc1` registered a solubility of 43.5 µM (≈ 12.5 µg/mL).
In the case of `O=C(c1ccccc1C(F)(F)F)N(/N=N/c1ccc([N+](=O)[O-])cc1Cl)c1ccc([N+](=O)[O-])cc1Cl`, the negative-log IC50 (pIC50) in the data set on HeLa is 4.98.
In turn, `O=C(c1cccc(F)c1)N(/N=N/c1ccc([N+](=O)[O-])cc1C(F)(F)F)c1ccc([N+](=O)[O-])cc1C(F)(F)F` gave a negative-log IC50 (pIC50) in the data set on HeLa of 6.06.
In data set [1], `COc1cc(/C=C/C(=O)N(/N=N/c2ccc(Cl)c(C(F)(F)F)c2)c2ccc(Cl)c(C(F)(F)F)c2)ccc1OC(C)=O` gave a solubility of 16.8 µM (≈ 10.4 µg/mL). The outcome in the data set with HeLa was inactive.
Regarding `CC(=O)N(/N=N/c1cccc(F)c1)c1cccc(F)c1`, in data set [1], the solubility worked out at 182 µM (≈ 50 µg/mL). Further, the outcome with HeLa was inactive.
Take `O=C(c1ccc(F)cc1)N(/N=N/c1ccc([N+](=O)[O-])cc1C(F)(F)F)c1ccc([N+](=O)[O-])cc1C(F)(F)F`: in the data set with HeLa, the pIC50 was 6.00.
Compound `O=C(c1ccc(C(F)(F)F)cc1)N(/N=N/c1ccc([N+](=O)[O-])cc1C(F)(F)F)c1ccc([N+](=O)[O-])cc1C(F)(F)F` had a pIC50 in the data set on HeLa of 6.16.
The compound `O=C(CCl)N(/N=N/c1ccc([N+](=O)[O-])cc1Cl)c1ccc([N+](=O)[O-])cc1Cl` had a pIC50 in the data set with HeLa of 6.26.
Regarding `O=C(c1cccc(F)c1)N(/N=N/c1ccc([N+](=O)[O-])cc1Cl)c1ccc([N+](=O)[O-])cc1Cl`, the negative-log IC50 (pIC50) in the data set on HeLa is 5.60.
In the data set with HeLa, `CC(=O)OCC(=O)N(/N=N/c1ccc([N+](=O)[O-])cc1Br)c1ccc([N+](=O)[O-])cc1Br` gave a pIC50 of 6.31.
`CC(=O)Oc1ccc(/C=C/C(=O)N(/N=N/c2ccc(Cl)c(C(F)(F)F)c2)c2ccc(Cl)c(C(F)(F)F)c2)cc1OC(C)=O` gave a negative logarithm of the IC50 (pIC50) in the data set on HeLa of 4.37.
As for `O=C(c1ccccc1)N(/N=N/c1ccc([N+](=O)[O-])cc1C(F)(F)F)c1ccc([N+](=O)[O-])cc1C(F)(F)F`, the remaining at 26.25 h in data set [2] stood at 63%. In the data set with HeLa, the pIC50 was 6.22.
Compound `COc1ccc(/C=C/C(=O)N(/N=N/c2cc(C(F)(F)F)ccc2Cl)c2cc(C(F)(F)F)ccc2Cl)cc1OC` came in with a solubility in data set [1] of 28.1 µM (≈ 16.6 µg/mL). The outcome with HeLa was inactive.
In the case of `O=C(c1ccccc1F)N(/N=N/c1ccc([N+](=O)[O-])cc1Cl)c1ccc([N+](=O)[O-])cc1Cl`, the pIC50 in the data set on HeLa was 5.63.
`COc1cc(/C=C/C(=O)N(/N=N/c2cc(C(F)(F)F)ccc2Cl)c2cc(C(F)(F)F)ccc2Cl)cc(OC)c1` displayed a solubility in data set [1] of 24.1 µM (≈ 14.3 µg/mL). Besides, in the data set with HeLa, the result was inactive.
